Measurements gathered from unrelated publications.
Protocols differ between the studies behind these lines.
Target: Protein kinase C eta type (PRKCH, Homo sapiens, UniProt P24723)

SMILES	test	setting	remaining binding [%]
C[C@@H](c1ccc(-n2cnc3c(N)ncnc32)cc1)N1CCc2nn(C)c(Cc3ccccc3)c2C1=O	binding, competition with immobilised ligand	0.1 µM	100
Cn1nc(C(=O)NCc2ccc(C(=O)O)cc2)cc1-c1ccc2[nH]ccc2c1	cell-free assay, competition with immobilised ligand	0.1 µM	84
COc1cnc(Nc2cccc(S(N)(=O)=O)c2)nc1N1CCN(c2ccccc2)CC1	binding, competition with immobilised ligand	1 µM	100
C=CC(=O)N1CCC(C(=O)NCC(=O)N2CCN(c3nc(-c4cnc(N)nc4C(F)F)nc(N4CCOCC4)n3)CC2)CC1	binding, competition with immobilised ligand	1 µM	100
CNC(=O)Nc1ccc2c(c1)CC[C@@]21OC(=O)N(CC(=O)N(Cc2ccc(F)cc2)[C@@H](C)C(F)(F)F)C1=O	cell-free assay, competition with immobilised ligand	1 µM	93
FC(F)(F)Oc1cccc(-c2cnc3ccc(-c4ccncc4)nn23)c1	cell-free assay, competition with immobilised ligand	5 µM	91
N[C@@H]1CCN(c2nccc(-c3cnn4ncccc34)n2)C1	binding	1 µM	100
O=C(NCCCN1CCOCC1)c1ccc(Nc2nccc(-c3cc4ccccc4s3)n2)cc1	binding, competition with immobilised ligand	1 µM	84
O=C(Nc1c[nH]nc1C(=O)NC1CCNCC1)c1cc(F)cc(F)c1	binding, competition with immobilised ligand	1 µM	73
CN(C)c1ncnc(-c2ccc3nc(Nc4cc(CN5CCN(C(=O)CC(F)(F)F)CC5)ccn4)[nH]c3c2)c1Cl	cell-free assay, competition with immobilised ligand	1 µM	100
O=C(NCCCN1CCOCC1)c1ccc(Nc2ncc(Cl)c(-c3ccc(Cl)s3)n2)cc1	binding, competition with immobilised ligand	1 µM	100
COc1cc(-c2cn(C3CCc4c(F)cccc4N(CC(F)(F)F)C3=O)nn2)ccc1-n1cnc(C)c1 (stereo not shown)	cell-free assay, competition with immobilised ligand	1 µM	100
F[C@@H]1CCN(c2nccc(-c3cnn4ncccc34)n2)C1	binding	1 µM	100
CCS(=O)(=O)c1cc2cc(C[C@@](O)(CC(C)(C)c3ccc(F)cc3C(N)=O)C(F)(F)F)[nH]c2cn1	cell-free assay, competition with immobilised ligand	1 µM	100
COc1ccnn2ncc(-c3ccnc(N(C)C)n3)c12	binding	1 µM	92
COc1cnc(Nc2cccc(S(N)(=O)=O)c2)nc1N1CCN(c2ccccc2)C(=O)C1	binding, competition with immobilised ligand	1 µM	95
C[C@H]1CCN(c2nccc(-c3cnn4ncccc34)n2)C1	binding	1 µM	93
O=C(c1ccc(Nc2nccc(-c3cc4ccccc4s3)n2)cc1)N1CCC(N2CCCC2)CC1	binding, competition with immobilised ligand	1 µM	74
COc1ccc2c(c1)O[C@@H](c1ccc(OC)c(OC)c1)C[C@H]2NC(=O)C1(c2ccc3c(c2)OC(F)(F)O3)CC1	cell-free assay, competition with immobilised ligand	1 µM	96
Cc1cnn2ncc(-c3ccnc(N(C)C)n3)c2c1	binding	1 µM	100
C[C@@H]1CN(c2cc(-c3n[nH]c4ccc(OC5(C)CC5)cc34)ncn2)C[C@H](C)O1	cell-free assay, competition with immobilised ligand	0.1 µM	92
CN(C)c1ncc(F)c(-c2cnn3ncccc23)n1	binding	1 µM	100
